Legend:
[1] = biological target: T1, Adenosine kinase (Toxoplasma gondii, UniProt Q9TVW2); assay: Binding affinity to purified Toxoplasma gondii adenosine kinase
T1 sequence (Q9TVW2 whole entry): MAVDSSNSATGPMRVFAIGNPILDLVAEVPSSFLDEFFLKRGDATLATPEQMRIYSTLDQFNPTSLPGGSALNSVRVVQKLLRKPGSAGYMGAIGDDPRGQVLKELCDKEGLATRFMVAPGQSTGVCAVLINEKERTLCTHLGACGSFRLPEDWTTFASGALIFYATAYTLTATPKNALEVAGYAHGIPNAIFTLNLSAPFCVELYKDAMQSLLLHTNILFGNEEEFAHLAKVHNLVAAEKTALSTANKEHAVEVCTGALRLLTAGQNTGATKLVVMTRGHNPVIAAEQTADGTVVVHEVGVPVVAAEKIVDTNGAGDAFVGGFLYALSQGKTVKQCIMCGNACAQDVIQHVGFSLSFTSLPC
Summary of the method: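 Radiometric assay at 37 °C in 50 mM Tris-Cl pH 7.4 with 2.5 mM ATP, 5 mM MgCl₂, creatine phosphate/creatine kinase regeneration and 5 µM [8-¹⁴C]adenosine, plus varied inhibitor. Reaction stopped by boiling, then adenosine and AMP separated by TLC and quantified. Apparent Ki from Dixon plots (1/V vs [I]), taken as equal to apparent Km for alternative substrates. Mean ± SD, ≥2 experiments in triplicate.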

[2] = Toxicity against human foreskin fibroblasts at 5 uM after 48 hrs by MTT method; assay type: cell-based, Fibroblast; details: read-out: Survival
Summary of the method: (§1)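 Uninfected human foreskin fibroblasts (≤20 passages, RPMI 1640) seeded ~10⁵ cells/well and attached ≥24 h at 37 °C, 5% CO2. Compound in medium added to final concentrations, then 48 h incubation. MTT was added for 4 h, formazan dissolved in DMSO and absorbance read at 540 nm. At least two independent experiments, each in triplicate.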

[3] = Toxicity against human foreskin fibroblasts at 50 uM after 48 hrs by MTT method; assay type: cell-based, Fibroblast; details: read-out: Survival; summary of the method: as §1
[4] = Toxicity against human foreskin fibroblasts at 25 uM after 48 hrs by MTT method; assay type: cell-based, Fibroblast; details: read-out: Survival; summary of the method: as §1
[5] = tested on: Toxoplasma gondii; assay: Antitoxoplasma activity against wild type Toxoplasma gondii RH assessed as survival at 5 uM after 18 hrs by [5,6-[…]]uracil incorporation assay; assay type: functional
Summary of the method: (§2)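 Human foreskin fibroblast monolayers (≤20 passages, RPMI 1640) seeded ~5×10⁵ cells/well, attached 24 h at 37 °C, 5% CO2. Infected with isolated tachyzoites at 1 parasite/cell in 3% FBS for 1 h, then washed. Compounds were dissolved in 50% ethanol and added at final 0, 5, 10, 25 or 50 µM with 10% FBS. Survival was read as radiolabeled uracil incorporation into TCA-precipitated nucleic acid versus untreated controls, at least in triplicate.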

[6] = tested on: Toxoplasma gondii; assay: Antitoxoplasma activity against wild type Toxoplasma gondii RH assessed as survival at 10 uM after 18 hrs by [5,6-[…]]uracil incorporation assay; assay type: functional; summary of the method: as §2
[7] = tested on: Toxoplasma gondii; assay: Antitoxoplasma activity against adenosine kinase deficient Toxoplasma gondii TgAK-3 assessed as survival at 10 uM after 18 hrs by [5,6-[…]]uracil incorporation assay; assay type: functional; summary of the method: as §2
[8] = tested on: Toxoplasma gondii; assay: Antitoxoplasma activity against wild type Toxoplasma gondii RH assessed as survival at 50 uM after 18 hrs by [5,6-[…]]uracil incorporation assay; assay type: functional; summary of the method: as §2
[9] = tested on: Toxoplasma gondii; assay: Antitoxoplasma activity against adenosine kinase deficient Toxoplasma gondii TgAK-3 assessed as survival at 50 uM after 18 hrs by [5,6-[…]]uracil incorporation assay; assay type: functional; summary of the method: as §2
[10] = tested on: Toxoplasma gondii; assay: Antitoxoplasma activity against wild type Toxoplasma gondii RH assessed as survival at 25 uM after 18 hrs by [5,6-[…]]uracil incorporation assay; assay type: functional; summary of the method: as §2
[11] = tested on: Toxoplasma gondii; assay: Antitoxoplasma activity against adenosine kinase deficient Toxoplasma gondii TgAK-3 assessed as survival at 5 uM after 18 hrs by [5,6-[…]]uracil incorporation assay; assay type: functional; summary of the method: as §2
[12] = Toxicity against human foreskin fibroblasts at 10 uM after 48 hrs by MTT method; assay type: cell-based, Fibroblast; details: read-out: Survival; summary of the method: as §1
[13] = tested on: Toxoplasma gondii; assay: Antitoxoplasma activity against wild type Toxoplasma gondii RH assessed as survival after 18 hrs by [5,6-[…]]uracil incorporation assay; assay type: functional, organism-based
[14] = tested on: Toxoplasma gondii; assay: Antitoxoplasma activity against adenosine kinase deficient Toxoplasma gondii TgAK-3 assessed as survival at 25 uM after 18 hrs by [5,6-[…]]uracil incorporation assay; assay type: functional; summary of the method: as §2

SMILES: OC[C@H]1O[C@@H](n2ccc3c(SCc4ccccc4)ncnc32)[C@H](O)[C@@H]1O
- Ki [1]: 28 µM

SMILES: OC[C@H]1O[C@@H](n2ccc3c(SCc4ccc(F)cc4)ncnc32)[C@H](O)[C@@H]1O
- Ki [1]: 37 µM

SMILES: N#Cc1ccc(CSc2ncnc3c2ccn3[C@@H]2O[C@H](CO)[C@@H](O)[C@H]2O)cc1
- viability at 48 h, 5 µM [2]: 100%
- viability at 48 h, 50 µM [3]: 82.1%
- viability at 48 h, 25 µM [4]: 94.3%
- survival at 5 µM [5]: 52.5%
- survival at 10 µM [6]: 4%
- survival at 10 µM [7]: 100%
- survival at 50 µM [8]: 0%
- survival at 50 µM [9]: 100%
- Ki [1]: 5.2 µM
- survival at 25 µM [10]: 0%
- survival at 5 µM [11]: 98.4%
- viability at 48 h, 10 µM [12]: 100%
- IC50 [13]: 5.3 µM
- survival at 25 µM [14]: 100%

SMILES: Cc1ccc(CSc2ncnc3c2ccn3[C@@H]2O[C@H](CO)[C@@H](O)[C@H]2O)cc1
- Ki [1]: 19 µM

SMILES: COc1ccc(CSc2ncnc3c2ccn3[C@@H]2O[C@H](CO)[C@@H](O)[C@H]2O)cc1
- viability at 48 h, 5 µM [2]: 100%
- viability at 48 h, 50 µM [3]: 90.6%
- viability at 48 h, 25 µM [4]: 100%
- survival at 5 µM [5]: 49.8%
- survival at 10 µM [6]: 5%
- survival at 10 µM [7]: 100%
- survival at 50 µM [8]: 0%
- survival at 50 µM [9]: 100%
- Ki [1]: 5.8 µM
- survival at 25 µM [10]: 0%
- survival at 5 µM [11]: 100%
- viability at 48 h, 10 µM [12]: 100%
- IC50 [13]: 4.6 µM
- survival at 25 µM [14]: 100%

SMILES: OC[C@H]1O[C@@H](n2ccc3c(SCc4ccc(Cl)c(Cl)c4)ncnc32)[C@H](O)[C@@H]1O
- Ki [1]: 29 µM

SMILES: OC[C@H]1O[C@@H](n2ccc3c(SCc4ccc(F)cc4F)ncnc32)[C@H](O)[C@@H]1O
- Ki [1]: 16 µM

SMILES: Cc1ccccc1CSc1ncnc2c1ccn2[C@@H]1O[C@H](CO)[C@@H](O)[C@H]1O
- Ki [1]: 228 µM

SMILES: O=[N+]([O-])c1cccc(CSc2ncnc3c2ccn3[C@@H]2O[C@H](CO)[C@@H](O)[C@H]2O)c1
- Ki [1]: 45 µM

SMILES: OC[C@H]1O[C@@H](n2ccc3c(SCc4c(F)cccc4Cl)ncnc32)[C@H](O)[C@@H]1O
- Ki [1]: 7.2 µM

SMILES: OC[C@H]1O[C@@H](n2ccc3c(SCc4cccc(C(F)(F)F)c4)ncnc32)[C@H](O)[C@@H]1O
- Ki [1]: 22 µM

SMILES: OC[C@H]1O[C@@H](n2cc(I)c3c(SCc4ccccc4)ncnc32)[C@H](O)[C@@H]1O
- Ki [1]: 82.6 µM

SMILES: OC[C@H]1O[C@@H](n2ccc3c(SCc4ccc(Cl)cc4)ncnc32)[C@H](O)[C@@H]1O
- Ki [1]: 11 µM

SMILES: O=[N+]([O-])c1ccc(CSc2ncnc3c2ccn3[C@@H]2O[C@H](CO)[C@@H](O)[C@H]2O)cc1
- Ki [1]: 35 µM

SMILES: OC[C@H]1O[C@@H](n2ccc3c(SCc4ccc(Br)cc4)ncnc32)[C@H](O)[C@@H]1O
- Ki [1]: 253 µM

SMILES: CC(C)(C)c1ccc(CSc2ncnc3c2ccn3[C@@H]2O[C@H](CO)[C@@H](O)[C@H]2O)cc1
- Ki [1]: 24 µM

SMILES: OC[C@H]1O[C@@H](n2ccc3c(SCc4ccc(OC(F)(F)F)cc4)ncnc32)[C@H](O)[C@@H]1O
- Ki [1]: 35 µM

SMILES: OC[C@H]1O[C@@H](n2ccc3c(SCc4ccc(Cl)cc4Cl)ncnc32)[C@H](O)[C@@H]1O
- Ki [1]: 26 µM

SMILES: OC[C@H]1O[C@@H](n2ccc3c(SCc4ccccc4F)ncnc32)[C@H](O)[C@@H]1O
- Ki [1]: 59 µM

SMILES: OC[C@H]1O[C@@H](n2ccc3c(SCc4ccccc4Cl)ncnc32)[C@H](O)[C@@H]1O
- Ki [1]: 36 µM

SMILES: COC(=O)c1ccc(CSc2ncnc3c2ccn3[C@@H]2O[C@H](CO)[C@@H](O)[C@H]2O)cc1
- Ki [1]: 7 µM

SMILES: C=Cc1ccc(CSc2ncnc3c2ccn3[C@@H]2O[C@H](CO)[C@@H](O)[C@H]2O)cc1
- Ki [1]: 180 µM

SMILES: Cc1cccc(CSc2ncnc3c2ccn3[C@@H]2O[C@H](CO)[C@@H](O)[C@H]2O)c1
- Ki [1]: 8.5 µM

SMILES: OC[C@H]1O[C@@H](n2ccc3c(SCc4ccccc4Br)ncnc32)[C@H](O)[C@@H]1O
- Ki [1]: 106 µM

SMILES: OC[C@H]1O[C@@H](n2cnc3c(SCc4ccccc4)ncnc32)[C@H](O)[C@@H]1O [6-BENZYLTHIOINOSINE]
- Ki [1]: 37.7 µM

SMILES: Nc1ncnc2c1ncn2[C@@H]1O[C@H](CO)[C@@H](O)[C@H]1O [ADENOSINE]
- Ki [1]: 8.9 µM

SMILES: CCc1nc(N)nc(N)c1-c1ccc(Cl)cc1 [PYRIMETHAMINE]
- viability at 48 h, 5 µM [2]: 101%
- viability at 48 h, 50 µM [3]: 108%
- viability at 48 h, 25 µM [4]: 108%
- survival at 5 µM [5]: 55.6%
- survival at 10 µM [6]: 36.5%
- survival at 50 µM [8]: 5.8%
- survival at 25 µM [10]: 13.8%
- viability at 48 h, 10 µM [12]: 100%
- IC50 [13]: 5.9 µM

SMILES: Nc1ccc(S(=O)(=O)Nc2ncccn2)cc1 [SULFADIAZINE]
- viability at 48 h, 5 µM [2]: 98.2%
- viability at 48 h, 50 µM [3]: 102%
- viability at 48 h, 25 µM [4]: 99.8%
- survival at 5 µM [5]: 74.6%
- survival at 10 µM [6]: 64.8%
- survival at 50 µM [8]: 46.4%
- survival at 25 µM [10]: 59.8%
- viability at 48 h, 10 µM [12]: 99.8%
- IC50 [13]: 41.2 µM

Source: ChEMBL document CHEMBL1155031, “Structure-activity relationships of 7-deaza-6-benzylthioinosine analogues as ligands of Toxoplasma gondii adenosine kinase” (J Med Chem, 2008)
